Measured values of several laboratories.
Protocols differ between the studies behind these lines.
LATS1: Serine/threonine-protein kinase LATS1 (LATS1, Homo sapiens, UniProt O95835)
ACKR3: Atypical chemokine receptor 3 (ACKR3, Homo sapiens, UniProt P25106)
gag-pol reverse transcriptase: Gag-Pol polyprotein, reverse transcriptase (gag-pol, Human immunodeficiency virus 1, UniProt P03366)
CA1: Carbonic anhydrase 1 (CA1, Homo sapiens, UniProt P00915)
SLC18A2: Synaptic vesicular amine transporter (SLC18A2, Homo sapiens, UniProt Q05940)
CA2: Carbonic anhydrase 2 (CA2, Homo sapiens, UniProt P00918)
UGT1A4: UDP-glucuronosyltransferase 1A4 (UGT1A4, Homo sapiens, UniProt P22310)
CYP2C19: Cytochrome P450 2C19 (CYP2C19, Homo sapiens, UniProt P33261)

| Structure (SMILES) | target | assay | test system | conditions | IC50 |
| --- | --- | --- | --- | --- | --- |
| Clc1ccc(C2(c3ccc(-c4cn[nH]c4)cc3)CCNCC2)cc1 | LATS1 | target engagement in cells, BRET |  |  | 8.87 µM |
| CN1CCC(CNc2ccc3ncc(-c4cccc(OC(F)(F)F)c4)n3n2)CC1 | 5-hydroxytryptamine receptor 3A (HTR3A, Homo sapiens, UniProt P46098) | ion current |  |  | 3.48 µM |
| CC(C)(C)NC(=O)C1CCN(Cc2cccc(/N=N/c3cccc(F)c3)c2)CC1 | ACKR3 | ligand displacement, BRET |  |  | 2 µM |
| CCCCCCNc1c2c([nH]c(=O)c1C(=O)OCC)CCC2 | gag-pol reverse transcriptase | enzyme activity, inhibitor |  |  | > 100 µM |
| OC1(c2ccc(-c3ccnc4[nH]cc(F)c34)cc2)CCCNCC1 (stereo not shown) | LATS1 | target engagement in cells, BRET |  |  | 7.09 µM |
| Cn1cc2c(C(=O)O)ccc(NS(=O)(=O)c3ccc(OCC4CCC4)c(Cl)c3)c2n1 | cGMP-dependent 3',5'-cyclic phosphodiesterase (PDE2A, Homo sapiens, UniProt O00408) | enzyme activity |  |  | > 200 µM |
| CC1=C(/C=C/C(C)=C/C=C/C(C)=C\C(=O)O)C(C)(C)CCC1 | CA1 | enzyme activity, inhibitor, absorbance |  | pH 7.4 | 8.47 µM |
| CC1CNCCC1(O)c1ccc(-c2ccnc3[nH]cc(F)c23)cc1 (stereo not shown) | LATS1 | target engagement in cells, BRET |  |  | 2.21 µM |
| Clc1ccc2c(c1)C(N1CCNCC1)=Nc1ccccc1O2 | SLC18A2 | transporter uptake, inhibitor |  |  | 8.5 µM |
| CC(C)(C)NC(=O)C1CCN(Cc2cccc(/N=N/c3ccccc3)c2)CC1 | ACKR3 | ligand displacement, BRET |  |  | 1 µM |
| Nc1ccc(S(=O)(=O)c2ccc(N)cc2)cc1 | CA2 | enzyme activity, inhibitor, absorbance |  | pH 7.4 | 15 µM |
| Cc1cc(-c2ccnc3[nH]cc(F)c23)cc(F)c1[C@@]1(O)[C@H](C)CNC[C@@H]1C | LATS1 | target engagement in cells, BRET |  |  | 0.027 µM |
| CCOC(=O)c1c(NCCCO)c2c([nH]c1=O)CCC2 | gag-pol reverse transcriptase | enzyme activity, inhibitor |  |  | > 100 µM |
| NC(=O)c1nnn(Cc2cc(Cl)c(C(=O)c3ccc(Cl)cc3)c(Cl)c2)c1N | Delta-type opioid receptor (OPRD1, Homo sapiens, UniProt P41143) | cAMP, antagonist |  |  | 1.09 µM |
| C[C@@H]1CC[C@@]2(OC1)O[C@H]1C[C@H]3[C@@H]4CC[C@H]5C[C@@H](O)CC[C@]5(C)[C@H]4CC(=O)[C@]3(C)[C@H]1[C@@H]2C | UGT1A4 | enzyme activity, inhibitor | human, liver microsomes |  | 2.23 µM |
| OC1CCN(c2ccc(/C=N/NC(=S)Nc3ccc(Cl)cc3)cc2)CC1 | CA2 | enzyme activity, inhibitor, absorbance |  |  | 0.378 µM |
| CCOC(=O)c1c(NCCCCN)c2c([nH]c1=O)CCC2 | gag-pol reverse transcriptase | enzyme activity, inhibitor |  |  | > 100 µM |
| Cc1ccc(OCC(=O)N[C@@H](Cc2c[nH]c3ccccc23)C(=O)OC(C)C)cc1 | CYP2C19 | enzyme activity, inhibitor | human, liver microsomes | 30 min | 31.5 µM |
| COc1cc2nc(N3CCN(C(=O)c4ccco4)[C@H]4CCCC[C@H]43)nc(N)c2cc1OC (racemic) | SLC18A2 | transporter uptake, inhibitor |  |  | 0.146 µM |
| OC(Cn1cncn1)(Cn1cncn1)c1ccc(F)cc1F | CA1 | enzyme activity, inhibitor, absorbance |  | pH 7.4 | 11.1 µM |
| C=CCCCNc1c2c([nH]c(=O)c1C(=O)OCC)CCC2 | gag-pol reverse transcriptase | enzyme activity, inhibitor |  |  | > 100 µM |
| C[C@@H]1CNC[C@H](C)[C@@]1(O)c1ccc(-c2ccnc3[nH]cc(F)c23)cc1 | LATS1 | target engagement in cells, BRET |  |  | 0.518 µM |
| CC(C)(C)NC(=O)C1CCN(Cc2cccc(/N=N/c3ccccc3F)c2)CC1 | ACKR3 | ligand displacement, BRET |  |  | 1.26 µM |

| Structure (SMILES) | target | assay | test system | conditions | IC50 |
| --- | --- | --- | --- | --- | --- |
| Cc1ccc(C(=O)Nc2ccc(CN3CCN(C)CC3)c(C(F)(F)F)c2)cc1C#Cc1cnc2cccnn12 | SLC18A2 | transporter uptake, inhibitor, radiometric |  | cell membranes | 0.7 µM |
| CCCCCCCCCC(=O)CC(=O)Nc1ccccc1 | Transcriptional activator protein LasR (lasR, Pseudomonas aeruginosa, UniProt P25084) | reporter gene, antagonist |  |  | 1.1 µM |
| Cn1cnc([N+](=O)[O-])c1Sc1ncnc2nc[nH]c12 | CA1 | enzyme activity, inhibitor, absorbance |  | pH 7.4 | 18.4 µM |
| CNC(=O)c1ccccc1Nc1nc(Nc2ccc(N3CCNCC3)cc2)ncc1Cl | LATS1 | target engagement in cells, BRET |  |  | 0.301 µM |
| O=c1[nH]c(=O)n([C@H]2C[C@H](O)[C@@H](CO)O2)cc1/C=C/Br | CA1 | enzyme activity, inhibitor, absorbance |  | pH 7.4 | 12.4 µM |
| OC1(c2ccc(-c3ccnc4[nH]cc(F)c34)cc2)CCNC1 (stereo not shown) | LATS1 | enzyme activity, inhibitor, radiometric |  |  | 0.011 µM |
| O=C(CCCN1CC=C(n2c(=O)[nH]c3ccccc32)CC1)c1ccc(F)cc1 | SLC18A2 | transporter uptake, inhibitor, radiometric |  | cell membranes | 0.154 µM |
| CCOCCn1c(C2CCN(CCc3ccc(C(C)(C)C(=O)O)cc3)CC2)nc2ccccc21 | CA2 | enzyme activity, inhibitor, absorbance |  | pH 7.4 | 13.4 µM |
| CCOC(=O)c1c(N(CC)CC)c2c([nH]c1=O)CCC2 | gag-pol reverse transcriptase | enzyme activity, inhibitor |  |  | > 100 µM |
| CNCCC(Oc1ccc(C(F)(F)F)cc1)c1ccccc1 (stereo not shown) | SLC18A2 | transporter uptake, inhibitor |  |  | 2.75 µM |
| OC1(c2ccc(-c3ccnc4[nH]cc(F)c34)cc2)CCNCC1 | LATS1 | enzyme activity, inhibitor, radiometric |  |  | 0.0029 µM |
| CC(C)=CCC/C(C)=C/CC/C(C)=C/Cc1c(O)cc(C)c(C(=O)O)c1O | Sodium channel protein type 2 subunit alpha (SCN2A, Homo sapiens, UniProt Q99250) | ion current, inhibitor, patch clamp |  |  | 1.61 µM |
| CC(C)Nc1cccnc1N1CCN(C(=O)c2cc3cc(NS(C)(=O)=O)ccc3[nH]2)CC1 | SLC18A2 | transporter uptake, inhibitor |  |  | 4.04 µM |
| NC/C(=C\F)COc1cccc(Cn2c(=S)[nH]c(=O)c3[nH]cnc32)c1 | Diamine oxidase [copper-containing] (AOC1, Homo sapiens, UniProt P19801) | enzyme activity, inhibitor |  |  | > 30 µM |
| O=C(O[C@H]1CN2CCC1CC2)N1CCc2ccccc2[C@@H]1c1ccccc1 | SLC18A2 | transporter uptake, inhibitor |  |  | 5.7 µM |
| CN(C/C=C/C#CC(C)(C)C)Cc1cccc2ccccc12 | CA1 | enzyme activity, inhibitor, absorbance |  | pH 7.4 | 30.3 µM |
| CCOC(=O)c1c(NCCCN)c2c([nH]c1=O)CCC2 | gag-pol reverse transcriptase | enzyme activity, inhibitor |  |  | > 100 µM |
| C=C(C)[C@@H]1CC[C@]2(C(=O)O)CC[C@]3(C)[C@H](CC[C@@H]4[C@@]5(C)CC[C@H](O)C(C)(C)[C@@H]5CC[C@]43C)[C@@H]12 | UGT1A4 | enzyme activity, inhibitor | human, liver microsomes |  | 4.21 µM |
| CCCCNc1c2c([nH]c(=O)c1C(=O)OCC)CCC2 | gag-pol reverse transcriptase | enzyme activity, inhibitor |  |  | > 100 µM |
| COc1cc2c(N)nc(N3CCN(C(=O)OCC(C)(C)O)CC3)nc2c(OC)c1OC | SLC18A2 | transporter uptake, inhibitor |  |  | 0.022 µM |
| CCOC(=O)c1c(NC)c2c([nH]c1=O)CCC2 | gag-pol reverse transcriptase | enzyme activity, inhibitor |  |  | > 100 µM |
| Cc1cncc(CN2CCC(=C3c4ccc(Cl)cc4CCc4cccnc43)CC2)c1 | CA1 | enzyme activity, inhibitor, absorbance |  | pH 7.4 | 14.7 µM |
| CN(C)C(=O)c1cc2cnc(Nc3ccc(-c4ccc5c(=O)cc(N6CCOCC6)oc5c4)cc3)nc2n1C1CCCC1 | CYP2C19 | enzyme activity, inhibitor, fluorescence |  | pH 8 | 0.023 µM |
